Results: ChEMBL document CHEMBL1158832, “Bioactive tetrahydrofuran lignans from Peperomia dindygulensis” (J Nat Prod, 2005)
Values after ≈ are worked out from the molar mass of the structure shown.

How the values were obtained:
[1] = tested on: WI-38 VA13; assay: Cytotoxicity against human VA13 cells after 48 hrs by WST8 assay; format: functional, cell-based; details: WI-38 VA13, 48 h
Summary of the method: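 VA-13 cells grown in RITC 80-7 with 10% FBS; ca. 5000 cells/well preincubated 24 h at 37 °C, 5% CO2, then compounds in DMSO added for 48 h. WST-8 added, formazan read at 450 nm; IC50 taken as 50% growth inhibition from viability-versus-concentration plot.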

[2] = tested on: HepG2; assay: Cytotoxicity against human HepG2 cells after 48 hrs by WST8 assay; format: functional, cell-based; details: HepG2, 48 h
Summary of the method: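 About 5000 cells per well, preincubated 24 h at 37 °C in 5% CO2. Cells kept in D-MEM with 10% FBS and 80 µg/mL kanamycin. Samples were added in DMSO and incubated a further 48 h. WST-8 formazan was read at 450 nm, viability was plotted against concentration, and IC50 was taken as the concentration giving 50% growth inhibition.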

[3] = molecular target: T1, P-glycoprotein (ABCB1) (Homo sapiens, UniProt P08183); assay: Inhibition of P-glycoprotein-mediated multidrug resistance in adriamycin-resistant human A2780 cells assessed as calcein accumulation at 0.25 ug/ml after 15 mins relative to control; format: cell-based; details: probe calcein, values are per cent of control
T1 sequence (P08183 whole entry): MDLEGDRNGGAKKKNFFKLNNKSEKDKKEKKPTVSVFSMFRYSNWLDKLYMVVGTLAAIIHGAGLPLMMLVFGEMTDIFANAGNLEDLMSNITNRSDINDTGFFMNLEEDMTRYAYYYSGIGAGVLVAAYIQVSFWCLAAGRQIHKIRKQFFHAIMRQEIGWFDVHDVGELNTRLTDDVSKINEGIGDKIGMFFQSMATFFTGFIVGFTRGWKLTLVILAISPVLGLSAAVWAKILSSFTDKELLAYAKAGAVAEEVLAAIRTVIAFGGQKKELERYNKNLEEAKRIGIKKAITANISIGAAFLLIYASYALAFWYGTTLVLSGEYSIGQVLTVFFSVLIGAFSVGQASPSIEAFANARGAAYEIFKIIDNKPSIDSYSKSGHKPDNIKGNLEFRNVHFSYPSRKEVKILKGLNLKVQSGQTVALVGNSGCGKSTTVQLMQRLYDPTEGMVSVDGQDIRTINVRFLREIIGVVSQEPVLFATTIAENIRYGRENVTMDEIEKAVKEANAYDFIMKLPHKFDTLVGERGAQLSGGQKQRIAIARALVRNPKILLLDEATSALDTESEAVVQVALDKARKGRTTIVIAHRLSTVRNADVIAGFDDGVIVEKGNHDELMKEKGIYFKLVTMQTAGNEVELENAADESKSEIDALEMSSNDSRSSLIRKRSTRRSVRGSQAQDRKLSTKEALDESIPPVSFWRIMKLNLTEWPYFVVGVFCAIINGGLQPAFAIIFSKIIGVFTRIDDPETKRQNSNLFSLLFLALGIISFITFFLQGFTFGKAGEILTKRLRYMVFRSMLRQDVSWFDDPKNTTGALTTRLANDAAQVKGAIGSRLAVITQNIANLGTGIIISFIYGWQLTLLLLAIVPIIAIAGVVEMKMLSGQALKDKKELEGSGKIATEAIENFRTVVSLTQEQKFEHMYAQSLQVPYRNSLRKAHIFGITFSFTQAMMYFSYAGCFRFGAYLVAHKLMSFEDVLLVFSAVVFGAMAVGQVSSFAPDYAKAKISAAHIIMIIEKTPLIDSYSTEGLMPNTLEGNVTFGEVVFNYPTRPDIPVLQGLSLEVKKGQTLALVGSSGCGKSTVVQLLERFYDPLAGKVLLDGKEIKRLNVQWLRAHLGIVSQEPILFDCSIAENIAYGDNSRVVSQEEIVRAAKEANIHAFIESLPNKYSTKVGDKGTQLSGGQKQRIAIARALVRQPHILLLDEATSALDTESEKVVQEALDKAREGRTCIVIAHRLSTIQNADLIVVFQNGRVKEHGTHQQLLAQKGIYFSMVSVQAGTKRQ

[4] = molecular target: T1, P-glycoprotein (ABCB1); assay: Inhibition of P-glycoprotein-mediated multidrug resistance in adriamycin-resistant human A2780 cells assessed as calcein accumulation at 2.5 ug/ml after 15 mins relative to control; format: cell-based; details: probe calcein, values are per cent of control
[5] = molecular target: T1, P-glycoprotein (ABCB1); assay: Inhibition of P-glycoprotein-mediated multidrug resistance in adriamycin-resistant human A2780 cells assessed as calcein accumulation at 25 ug/ml after 15 mins relative to control; format: cell-based; details: probe calcein, values are per cent of control
[6] = molecular target: T1, P-glycoprotein (ABCB1); assay: Inhibition of P-glycoprotein-mediated multidrug resistance in adriamycin-resistant human A2780 cells assessed as calcein accumulation at 0.25 ug/ml after 15 mins relative to verapamil; format: cell-based; details: probe calcein
[7] = molecular target: T1, P-glycoprotein (ABCB1); assay: Inhibition of P-glycoprotein-mediated multidrug resistance in adriamycin-resistant human A2780 cells assessed as calcein accumulation at 2.5 ug/ml after 15 mins relative to verapamil; format: cell-based; details: probe calcein
[8] = molecular target: T1, P-glycoprotein (ABCB1); assay: Inhibition of P-glycoprotein-mediated multidrug resistance in adriamycin-resistant human A2780 cells assessed as calcein accumulation at 25 ug/ml after 15 mins relative to verapamil; format: cell-based; details: probe calcein
[9] = tested on: A549; assay: Antiinflammatory activity against human A549 cells assessed as inhibition of IL-1-alpha-induced ICAM1 expression; format: functional, cell-based
Summary of the method: (§1)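 A549 cells, 2 × 10^4/well seeded the day before, preincubated 1 h ± test compounds, then stimulated with IL-1α (1 ng/mL) or TNF-α (10 ng/mL) for 6 h. Fixed in 1% paraformaldehyde, mouse anti-human ICAM-1 then peroxidase anti-mouse IgG; o-phenylenediamine/H2O2 substrate, pH 5.3, 20 min 37 °C, A415. Expression as % of stimulated minus unstimulated absorbance.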

[10] = tested on: A549; assay: Antiinflammatory activity against human A549 cells assessed as inhibition of TNF-alpha-induced ICAM1 expression; format: functional, cell-based; summary of the method: as §1
[11] = tested on: A549; assay: Cytotoxicity against human A549 cells after 24 hrs by MTT assay; format: functional, cell-based
Summary of the method: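 A549 cells, 2 × 10^4/well seeded the day before, exposed to test compounds 24 h; MTT 500 µg/mL pulsed for the final 4 h, formazan dissolved in 10% SDS overnight, A595. Viability as (sample − background)/(control − background) × 100.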

response, % of control at 0.25 h, 0.25 ug/ml [3]	response, % of control at 0.25 h, 2.5 ug/ml [4]	response, % of control at 0.25 h, 25 ug/ml [5]	inhibition at 0.25 h, 0.25 ug/ml [6]	inhibition at 0.25 h, 2.5 ug/ml [7]	inhibition at 0.25 h, 25 ug/ml [8]	IC50 [9]	IC50 [10]	Compound	IC50 [1]	IC50 [2]	Activity [11]
–	–	–	–	–	–	–	–	O=C1CCCC(=O)C1C(=O)CCc1ccccc1	40.5 µg/mL (≈ 166 µM)	–	–
97%	105%	138%	110%	110%	107%	189 µM	105 µM	COc1cc([C@@H]2O[C@H](c3cc(OC)c4c(c3)OCO4)[C@@H](COC(C)=O)[C@@H]2CO)cc(OC)c1OC	–	–	Not toxic
88%	95%	101%	100%	99%	78%	84.4 µM	38.6 µM	COc1cc([C@@H]2O[C@H](c3cc(OC)c4c(c3)OCO4)[C@@H](COC(C)=O)[C@@H]2COC(C)=O)cc(OC)c1O	47.4 µg/mL (≈ 91.4 µM)	–	Not toxic
–	–	–	–	–	–	–	–	COc1cc([C@H]2O[C@H](c3cc(OC)c4c(c3)OCO4)[C@@H](COC(C)=O)[C@@H]2CO)cc2c1OCO2	36.2 µg/mL (≈ 76.3 µM)	–	–
76%	85%	94%	86%	89%	72%	–	–	COc1cc([C@H]2O[C@@H](c3cc(OC)c4c(c3)OCO4)[C@@H](COC(C)=O)[C@@H]2CO)cc2c1OCO2	–	–	–
–	–	–	–	–	–	–	–	COc1ccc(-c2cc(=O)c3c(O)cc(OC)cc3o2)cc1 [APIGENIN DIMETHYLETHER]	38.9 µg/mL (≈ 130 µM)	–	–

Compound	response, % of control at 0.25 h, 0.25 ug/ml [3]	response, % of control at 0.25 h, 2.5 ug/ml [4]	response, % of control at 0.25 h, 25 ug/ml [5]	inhibition at 0.25 h, 0.25 ug/ml [6]	inhibition at 0.25 h, 2.5 ug/ml [7]	inhibition at 0.25 h, 25 ug/ml [8]	IC50 [9]	IC50 [10]	IC50 [1]	IC50 [2]	Activity [11]
CC(C)[C@@H](C)/C=C/[C@@H](C)[C@H]1CC[C@H]2[C@@]3(O)C=C[C@@]4(O)C[C@@H](O)CC[C@]4(C)[C@H]3CC[C@]12C	97%	106%	95%	109%	111%	73%	–	–	48.1 µg/mL (≈ 112 µM)	47.9 µg/mL (≈ 111 µM)	–
